Only some compounds are listed: those with a hit (about 4% of all), similar ones and a draw of the others.
Arr AP2 block = blocks beta-arrestin peptide binding to AP2 adaptin | AID 504490 | hit rate 0.31% among 340,000 | inhibition, % at 10 µM | FITC-arrestin peptide / GST-AP2 beads, flow cytometry; AP2 beta2 appendage carries R879A mutation;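 active = inhibition above a set limit, near 3 SD of compounds lacking own fluorescence, cut at about 54% in these data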;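 note: plate controls were DMSO wells for no effect and 5 µM unlabelled arrestin peptide for full effect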
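System: GST-AP2 R879A bound to glutathione beads, E. coli-expressed. Also added: 50 nM FITC-arrestin peptide. Schedule: compound with beads 12 min RT, then probe 1 h RT. Signal: bead flow cytometry, FITC channel. Read-out basis: percent response.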
SENP1 FRET inh = blocks the human SENP1 SUMO protease catalytic domain. hit rate 0.21% among 360,000. recombinant SENP1 catalytic domain, CyPet-SUMO1-YPet FRET cleavage. inhibition, % at 10 µM. Q9P0U3;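 active = inhibition at least 30% at 10 µM, raw YFP signal under a set limit, fluorescence ratio 0.5 to 1.5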;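 note: 0% = enzyme with DMSO and 100% = no enzyme wells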
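Compound: 10 µM single point, 0.5% DMSO; Test system: hSENP1 catalytic domain, recombinant; Timing: 50 min reaction at room temperature; Technique: FRET, CFP and YFP emission; Control set: no-enzyme wells low, DMSO-plus-enzyme wells high control.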
iPSC survival up = hiPSC single-cell survival enhancement; ATPlite luminescence; 100% = ROCK inhibitor wells, 0% = DMSO; survival enhancement, % at 20 µM; hit rate 0.044% among 360,000; AID 602274; in the data active = survival enhancement above about 18%;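 note: cells exposed to compounds for 16 hours before the ATP read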
Cardio protect = protects H9c2 cardiomyocytes from peroxide injury; H2O2 injury protection, ATPLite, 2 h; protection from H2O2 cell death, % at 20 µM; hit rate 0.63% among 360,000;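 active = compounds giving at least 50% protection of heart cells from peroxide-induced death in the single-dose screen, raw or plate-pattern-corrected value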;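 note: 0% = DMSO wells with peroxide and 100% = DMSO wells without peroxide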
FAS TE block = blocks the thioesterase domain of human fatty acid synthase. P49327. recombinant FAS-TE, OMFH fluorogenic substrate, fluorescence endpoint. inhibition, % at 15 µM. hit rate 0.67% among 360,000;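 active = compounds whose normalised, plate-corrected inhibition of enzyme fluorescence in the single-dose primary screen is 50% or more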;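 note: 0% = DMSO with enzyme and 100% = substrate without enzyme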
GRIN3A LBD mod = modulates the human NR3A ligand-binding domain | hit rate 2.5% among 340,000 | Tm shift relative to glycine control, % at 25 µM | NR3A LBD differential scanning fluorimetry, Tm shift; 0% = protein alone, 100% = glycine-bound protein | AID 1259313;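 active = melting temperature shift of at least 10% of the positive control shift, at one fixed dose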
The depositor's hits bear a star; · = not tested or not shown.

SMILES | Arr AP2 block | SENP1 FRET inh | iPSC survival up | Cardio protect | FAS TE block | GRIN3A LBD mod
COc1ccc(OCC(=O)NCc2n[nH]c(=O)c3ccccc23)cc1 | 1 | 4 | 0 | 78* | -3 | -1
O=C1[C@H]2[C@@H](c3ccc(Cl)cc3)N3C(=O)N(c4cccc(Cl)c4)C(=O)[C@@]3(Cc3ccccc3)[C@H]2C(=O)N1C1CCCCC1 | -7 | 1 | -4 | -9 | 94* | 3
CCOC(=O)c1ccc(Nc2nc(C)cc(C)n2)cc1 | 15 | -43 | 0 | -3 | -2 | 0
CC1CC(C)CN(S(=O)(=O)c2ccc(C(=O)Nc3nnc(-c4cccs4)o3)cc2)C1 (configuration not stated) | 9 | 4 | 3 | 50* | 13 | 2
O=C(Cc1nnc(NC(=O)Nc2ccc(Cl)cc2)s1)NCc1ccccc1 | 7 | 1 | 2 | -6 | 0 | 16*
NC(=O)SCC(=O)Nc1ccc(Cl)cc1 | 18 | 0 | 10 | -1 | -187 | -1
O=c1oc(-c2ccc(O)c(O)c2)cc2cccc(O)c12 | -3 | -12 | -4 | 22 | 5 | 24*
COc1ccc(NS(=O)(=O)c2cccs2)c(OC)c1 | 2 | 4 | -1 | 5 | 4 | 15*
Cc1cccc(-c2ccc([N+](=O)[O-])cc2CN2CCN(c3ncc(Cc4ccccc4)cn3)CC2)c1 | · | 1 | · | · | · | ·
CC(NC(=O)c1cccc(S(=O)(=O)N(C)c2ccccc2)c1)c1cccnc1 (configuration not stated) | 29 | 0 | 0 | -11 | -1 | -2
CCCc1cn(CC(C)n2c(=O)c3ccccc3n2Cc2cc(C(C)C)no2)nn1 (configuration not stated) | · | 2 | · | · | · | ·
Cc1nn(-c2cccc(Cl)c2)nc1C(=O)Nc1cccc(C(=O)NC2CC2)c1 | -12 | -1 | 1 | 32 | 6 | -2
CCC(=O)Nc1nc2ccccc2n1Cc1ccc(Cl)cc1 | 40 | 3 | -1 | 26 | 2 | -4
CCCC(=O)NC(c1ccco1)c1cc([N+](=O)[O-])c2cccnc2c1O (configuration not stated) | 18 | 2 | 8 | 55* | 1 | -11
COc1ccc(/C=N/Nc2nc(N3CCCCC3)nc(N3CCCCC3)n2)cc1[N+](=O)[O-] | 13 | 0 | 2 | 3 | 48 | -1
CC(=O)N1CCc2cc(N=NC3=C(O)CC(C)(C)CC3=O)ccc21 | 1 | 67* | 0 | -1 | -8 | -3
CC(C)(C)OC(=O)N1CCN(C(=O)c2ncn3c2c(=O)[nH]c2ccccc23)CC1 | · | 2 | 0 | 10 | -3 | ·
O=C(/C=C/c1ccc([N+](=O)[O-])cc1)NCc1cccnc1 | -6 | 1 | 0 | -5 | 0 | 0
CO/N=C/C(c1ncc(C(F)(F)F)cc1Cl)S(=O)(=O)c1ccccc1 (configuration not stated) | 10 | 14 | 0 | -5 | 0 | -2
O=C(CN1C(=O)C(=O)N(Cc2ccccc2)C1=O)Nc1ccc(OC(F)F)cc1 | 16 | 1 | 0 | 3 | -4 | 16*
O=c1oc2cc(O)ccc2cc1-c1nc2c(s1)CCc1ccccc1-2 | 7 | -24 | 2 | -18 | -135 | 565*
Cc1cc(S(=O)(=O)N2CCOCC2)ccc1OCC(=O)Nc1ccc(F)cc1 | 2 | -3 | 0 | -7 | 2 | 0
CSc1ccc(CNC(=O)C2CCC(=O)N(CCc3ccc(Cl)cc3)C2)cc1 (configuration not stated) | · | 0 | -1 | -2 | 1 | ·
COc1ccc(NC(=O)C[C@H]2C(=O)N(C3CCCCC3)C[C@@H]2C)cc1 | · | 1 | 4 | -7 | -4 | ·
C/C(=N\NC(=O)C1(C)CC1(Br)Br)c1cccc(NC(=O)c2ccc(C)o2)c1 (configuration not stated) | -2 | 1 | 0 | 6 | 9 | 11*
SMILES | Arr AP2 block | SENP1 FRET inh | iPSC survival up | Cardio protect | FAS TE block | GRIN3A LBD mod
CC(C)(C)NC(=O)C1C(c2ccc(C(F)(F)F)cc2)=Nc2ccccc2N1C(=O)c1cccc(C(F)(F)F)c1 (configuration not stated) | · | 6 | · | · | · | ·
O=C(c1ccc(COc2ccc3ccccc3c2)o1)N1N=C(C(F)F)CC1(O)C(F)F (configuration not stated) | -9 | 1 | 1 | -22 | 35 | 20*
Cc1ccc(C(O)c2ncc(-c3cccc(C(F)(F)F)c3)[nH]2)cc1F (configuration not stated) | · | -2 | 6 | -17 | 18 | ·
COc1ccc(NC(=O)C2CCCN(S(=O)(=O)c3c(C)[nH]c(=O)[nH]c3=O)C2)cc1Cl (configuration not stated) | 1 | -1 | 1 | 2 | -4 | -2
CCOc1ccc(-n2c(SCC(=O)Nc3ccc4c(c3)OCO4)nc3c(c2=O)SCC3)cc1 | 6 | 2 | 2 | -3 | 1 | -2
CCCCN1C(=O)/C(=C/C=C2\SCCN2C)SC1=S | 16 | 22 | 2 | -19 | -42 | -6
CN=C(Nc1cc(Cl)ccc1Cl)SC1CC(=O)N(c2ccc(C(=O)OC)cc2)C1=O (configuration not stated) | 5 | 3 | 0 | -8 | 10 | 14*
Cc1ccc(NC(=O)c2ccc3c(c2)OCO3)cc1Cl | -9 | 0 | 0 | -9 | 13 | 17*
CN(C)c1ncnc2c1ncn2[C@H]1CN(Cc2cccs2)C[C@@H](CO)O1 | · | -5 | 1 | 0 | -7 | ·
CCC(=O)Nc1cccc(-c2nnc(-c3cccc(NC(=O)CC)c3)o2)c1 | -4 | 1 | 1 | 85* | -1 | -2
COCCN1C(=O)C(CC(=O)Nc2ccc(C(=O)O)cc2)SC1=Nc1ccccc1 (configuration not stated) | 32 | 1 | 3 | -2 | -6 | 3
C=CCn1c(O)c(N=NC(=S)Nc2ccccc2F)c2ccccc21 | 16 | 6 | 0 | 21 | 27 | -4
COc1cccc(/C=N/Nc2ccc([N+](=O)[O-])cc2)c1O | 10 | -23 | 0 | -2 | 2 | 36*
COC(=O)c1cc(OC)c(OC)cc1NC(=O)CCN1C(=O)C2CCCCC2C1=O (configuration not stated) | · | -1 | 4 | 8 | -7 | ·
O=C1N[C@H](Cc2ccccc2)COC(=O)[C@@H](Cc2ccc(F)cc2)C/C=C\C[C@H]1CC(=O)N(CCO)Cc1ccccc1 | 3 | -1 | -2 | 58* | 17 | -3
C/C(=N\Nc1ccc([N+](=O)[O-])cc1)c1ccc2c(c1)OCO2 | 20 | -31 | 0 | -6 | -6 | 23*
Cc1nc(Nc2cccc(Cl)c2)c2oc3ccccc3c2n1 | -2 | 2 | -1 | 17 | 16 | 36*
C=C(C)COc1ccc(-c2nc(N)ncc2-c2ccc(Br)cc2)c(O)c1 | -10 | -3 | -1 | -8 | 24 | 12*
COC(=O)COc1cccc(NS(=O)(=O)c2ccc(NC(C)=O)cc2)c1 | -6 | 0 | 0 | -6 | -6 | 14*
